Results: ChEMBL document CHEMBL3779798, “Novel seleno- and thio-urea derivatives with potent in vitro activities against several cancer cell lines” (Eur J Med Chem, 2016)
Calls of active or inactive are those of the source. The calls are words filed in the database; no cut-off is given here.

Legend:
[1] = Anticancer activity against human HCT116 cells assessed as inhibition of cell growth after 48 hrs by MTT assay; type: functional, cell-based; details: HCT-116, 48 h
In short: (§1)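 MTT assay at 3,000 cells/well. Cells treated with DMSO or seven concentrations from 0.5 to 50 µM for 24, 48 or 72 h. MTT added 3 h before the end point; formazan dissolved in DMSO and read at 570 and 630 nm. IC50 is the concentration giving 50% growth inhibition. Media: PANC-1, BxPC3 and 1205Lu in DMEM; DU145 and A549 in RPMI 1640; HT29, HCT116 and RKO in McCoy's 5A, all with 10% FBS and pen/strep, at 37 °C and 5% CO2.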

HCT-116 [2] = test: Induction of apoptosis in human HCT116 cells assessed as late apoptotic cells at 1 uM after 24 hrs by annexin-V staining based flow cytometry analysis (reference value: 1.06%); type: functional
HCT-116 [3] = test: Induction of apoptosis in human HCT116 cells assessed as late apoptotic cells at 5 uM after 24 hrs by caspase3/7 reagent based flow cytometry (reference value: 2.28%); type: functional
[4] = Anticancer activity against human BxPC3 cells assessed as inhibition of cell growth after 72 hrs by MTT assay; type: functional, cell-based; details: BXPC-3, 72 h; in short: as §1
[5] = Anticancer activity against human PANC1 cells assessed as inhibition of cell growth after 24 hrs by MTT assay; type: functional, cell-based; details: PANC-1, 24 h; in short: as §1
HCT-116 [6] = test: Induction of apoptosis in human HCT116 cells assessed as necrotic cells at 2.5 uM after 24 hrs by annexin-V staining based flow cytometry analysis (reference value: 0.72%); type: functional
[7] = Anticancer activity against human BxPC3 cells assessed as inhibition of cell growth after 48 hrs by MTT assay; type: functional, cell-based; details: BXPC-3, 48 h; in short: as §1
A549 [8] = test: Anticancer activity against human A549 cells assessed as inhibition of cell growth after 72 hrs by MTT assay; type: functional, cell-based; details: A549, 72 h; in short: as §1
[9] = Induction of cell death in human HCT116 cells at 2.5 uM after 24 hrs by calcein-AM and ethidium homodimer-1 staining based flow cytometry analysis (reference value: 1.1%); type: functional, HCT-116
HCT-116 [10] = test: Induction of apoptosis in human HCT116 cells assessed as early apoptotic cells at 1 uM after 24 hrs by caspase3/7 reagent based flow cytometry (reference value: 5.18%); type: functional
RKO [11] = test: Anticancer activity against human RKO cells assessed as inhibition of cell growth after 48 hrs by MTT assay; type: functional, cell-based; in short: as §1
RKO [12] = test: Anticancer activity against human RKO cells assessed as inhibition of cell growth after 72 hrs by MTT assay; type: functional, cell-based; in short: as §1
[13] = Anticancer activity against human PANC1 cells assessed as inhibition of cell growth after 48 hrs by MTT assay; type: functional, cell-based; details: PANC-1, 48 h; in short: as §1
HT-29 [14] = test: Anticancer activity against human HT-29 cells assessed as inhibition of cell growth after 72 hrs by MTT assay; type: functional, cell-based; details: HT-29, 72 h; in short: as §1
HCT-116 [15] = test: Decrease in whole PARP level in human HCT116 cells at 0.5 to 5 uM after 24 hrs by western blot analysis; type: functional, cell-based
In short: (§2)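 HCT116 cells (6 × 10^5/well) treated for 24 h. Whole-cell lysates made in RIPA buffer with phosphatase and protease inhibitors and PMSF, cleared at 15,000 g, resolved by SDS-PAGE and transferred to PVDF. Blots probed overnight in the cold with primary antibodies, then peroxidase-linked secondaries, and detected by ECL; β-actin antibody used.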

HCT-116 [16] = test: Induction of apoptosis in human HCT116 cells assessed as early apoptotic cells at 2.5 uM after 24 hrs by caspase3/7 reagent based flow cytometry (reference value: 5.18%); type: functional
[17] = Anticancer activity against human DU145 cells assessed as inhibition of cell growth after 48 hrs by MTT assay; type: functional, cell-based; details: DU-145, 48 h; in short: as §1
HCT-116 [18] = test: Induction of apoptosis in human HCT116 cells assessed as viable cells at 1 uM after 24 hrs by annexin-V staining based flow cytometry analysis (reference value: 90.38%); type: functional; details: HCT-116, 24 h, read-out: Activity
[19] = Anticancer activity against human DU145 cells assessed as inhibition of cell growth after 72 hrs by MTT assay; type: functional, cell-based; details: DU-145, 72 h; in short: as §1
[20] = Anticancer activity against human BxPC3 cells assessed as inhibition of cell growth after 24 hrs by MTT assay; type: functional, cell-based; details: BXPC-3, 24 h; in short: as §1
HCT-116 [21] = test: Induction of apoptosis in human HCT116 cells assessed as late apoptotic cells at 1 uM after 24 hrs by caspase3/7 reagent based flow cytometry (reference value: 2.28%); type: functional
HCT-116 [22] = test: Induction of apoptosis in human HCT116 cells assessed as early apoptotic cells at 2.5 uM after 24 hrs by annexin-V staining based flow cytometry analysis (reference value: 7.84%); type: functional
HCT-116 [23] = test: Induction of apoptosis in human HCT116 cells assessed as viable cells at 2.5 uM after 24 hrs by caspase3/7 reagent based flow cytometry (reference value: 88.4%); type: functional; details: HCT-116, 24 h, read-out: Activity
HCT-116 [24] = test: Induction of apoptosis in human HCT116 cells assessed as viable cells at 1 uM after 24 hrs by caspase3/7 reagent based flow cytometry (reference value: 88.4%); type: functional; details: HCT-116, 24 h, read-out: Activity
HCT-116 [25] = test: Induction of apoptosis in human HCT116 cells assessed as early apoptotic cells after 24 hrs by annexin-V staining based flow cytometry analysis; type: functional, cell-based
HCT-116 [26] = test: Induction of apoptosis in human HCT116 cells assessed as viable cells at 5 uM after 24 hrs by caspase3/7 reagent based flow cytometry (reference value: 88.4%); type: functional; details: HCT-116, 24 h, read-out: Activity
HCT-116 [27] = test: Decrease in number of viable cells in human HCT116 cells at 1 uM after 24 hrs by calcein-AM and ethidium homodimer-1 staining based flow cytometry analysis (reference value: 94.9%); type: functional
HCT-116 [28] = test: Decrease in pro-caspase3 level in human HCT116 cells at 0.5 to 5 uM after 24 hrs by western blot analysis; type: functional, cell-based; in short: as §2
HT-29 [29] = test: Anticancer activity against human HT-29 cells assessed as inhibition of cell growth after 48 hrs by MTT assay; type: functional, cell-based; details: HT-29, 48 h; in short: as §1
HCT-116 [30] = test: Potency index, ratio IC50 of 5-FU to IC50 of compound for anticancer activity against human HCT116 cells; type: functional
In short: (§3)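 Colon lines (McCoy's 5A, 10% FBS, penicillin/streptomycin, 37 °C, 5% CO2) seeded at 3,000 cells/well and exposed 24, 48 or 72 h to DMSO or seven concentrations across 0.5–50 µM. MTT added 3 h before end; formazan dissolved in DMSO, absorbance read at 570 and 630 nm. IC50 (50% growth inhibition) from curve fitting; index is the 5-FU IC50 divided by the compound IC50.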

HCT-116 [31] = test: Induction of apoptosis in human HCT116 cells assessed as necrotic cells at 1 uM after 24 hrs by caspase3/7 reagent based flow cytometry (reference value: 4.14%); type: functional
[32] = Induction of cell death in human HCT116 cells at 1 uM after 24 hrs by calcein-AM and ethidium homodimer-1 staining based flow cytometry analysis (reference value: 1.1%); type: functional, HCT-116
RKO [33] = test: Potency index, ratio IC50 of 5-FU to IC50 of compound for anticancer activity against human RKO cells; type: functional; in short: as §3
A549 [34] = test: Anticancer activity against human A549 cells assessed as inhibition of cell growth after 24 hrs by MTT assay; type: functional, cell-based; details: A549, 24 h; in short: as §1

Br.Br.N=C(N)[Se]Cc1nc2ccccc2nc1C[Se]C(=N)N
IC50 [1]: 0.7 µM | Activity (HCT-116 [2]): 2.28% | Activity (HCT-116 [3]): 50.26% | IC50 [4]: 2.2 µM | IC50 [5]: 6.6 µM | Activity (HCT-116 [6]): 0.58% | IC50 [7]: 2.9 µM | IC50 (A549 [8]): 1 µM | Activity [9]: 5.1% | Activity (HCT-116 [10]): 7.18% | IC50 (RKO [11]): 1.9 µM | IC50 (RKO [12]): 2.5 µM | IC50 [13]: 2.9 µM | IC50 (HT-29 [14]): 2.2 µM | Activity (HCT-116 [15]): Active | Activity (HCT-116 [16]): 6.48% | IC50 [17]: 2.8 µM | viability at 1 µM (HCT-116 [18]): 78.1% | IC50 [19]: 1 µM | IC50 [20]: 3.6 µM | Activity (HCT-116 [21]): 2.64% | Activity (HCT-116 [22]): 21.6% | viability at 2.5 µM (HCT-116 [23]): 85% | viability at 1 µM (HCT-116 [24]): 87% | Activity (HCT-116 [25]): Dose-dependent effect | viability at 5 µM (HCT-116 [26]): 16.1% | Activity (HCT-116 [27]): 96.9% | Activity (HCT-116 [28]): Active | IC50 (HT-29 [29]): 4.1 µM | Ratio IC50 (HCT-116 [30]): >50 | Activity (HCT-116 [31]): 3.18% | Activity [32]: 0.7% | Ratio IC50 (RKO [33]): >50 | IC50 (A549 [34]): 3 µM
